# Source: ChEMBL document CHEMBL4689842, “EUbOPEN Chemogenomics Library wave 1” (2021)
# Assays:
# [1] = system: U2OS; test: Multiplex assay against U2OS; type: toxicity, cell-based; settings: human
# Method in brief: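 Imaging took place on a CQ1 microscope at 37°C and 5% CO2 once compound had been added to live cells stained at seeding with Hoechst33342, BioTracker Green Microtubule Cytoskeleton Dye, MitoTracker Red and Annexin V Alexa Fluor 680. CellPathfinder machine-learning gating classed cells as Hoechst high-intensity objects or normal cells, classed normal cells as having healthy, pyknosed or fragmented nuclei, and classed pyknosed cells as mitotic or apoptotic. Tubulin, mitochondrial-mass and membrane-permeability phenotypes are per cents of the healthy-nucleus cells.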
# [2] = system: U2OS; test: Incucyte cell viability with U2OS; type: toxicity, cell-based; settings: human, 10 µM, compound concentration 10 uM; note: filed as whole numbers so only -1 and 0 and 1 occur
# [3] = 12 h, 1 µM, compound concentration 1 uM, replicate 1
# [4] = 12 h, 1 µM, compound concentration 1 uM, replicate 2
# [5] = 12 h, 10 µM, compound concentration 10 uM, replicate 1
# [6] = 12 h, 10 µM, compound concentration 10 uM, replicate 2
# [7] = 24 h, 1 µM, compound concentration 1 uM, replicate 1
# [8] = 24 h, 1 µM, compound concentration 1 uM, replicate 2
# [9] = 24 h, 10 µM, compound concentration 10 uM, replicate 1
# [10] = 24 h, 10 µM, compound concentration 10 uM, replicate 2
structure (smiles),measurement,setting,value
c1ccc2oc(-c3csc(C4CCN(Cc5nc6ncccc6[nH]5)CC4)n3)cc2c1,Population Apoptotic (%),[1]; [3],8%
same,Population Fragmented Nuclei (%),[1]; [3],2%
same,Population Healthy Nuclei (%),[1]; [3],90%
same,Population Hoechst High Intensity Objects (%),[1]; [3],3%
same,Population Membrane Permeable-Phenotype (%),[1]; [3],12%
same,Population Mitochondria Different-Phenotype (%),[1]; [3],15%
same,Population Mitotic Cells (%),[1]; [3],91%
same,Population Normal (%),[1]; [3],96%
same,Population Pyknosed Nuclei (%),[1]; [3],6%
same,Population Tubulin-Different-Phenotype (%),[1]; [3],10%
same,Total Cell Count,[1]; [3],182
same,Population Apoptotic (%),[1]; [4],25%
same,Population Fragmented Nuclei (%),[1]; [4],8%
same,Population Healthy Nuclei (%),[1]; [4],85%
same,Population Hoechst High Intensity Objects (%),[1]; [4],7%
same,Population Membrane Permeable-Phenotype (%),[1]; [4],8%
same,Population Mitochondria Different-Phenotype (%),[1]; [4],27%
same,Population Mitotic Cells (%),[1]; [4],75%
same,Population Normal (%),[1]; [4],92%
same,Population Tubulin-Different-Phenotype (%),[1]; [4],15%
same,Total Cell Count,[1]; [4],141
same,Population Apoptotic (%),[1]; [5],42%
same,Population Fragmented Nuclei (%),[1]; [5],4%
same,Population Healthy Nuclei (%),[1]; [5],91%
same,Population Hoechst High Intensity Objects (%),[1]; [5],3%
same,Population Membrane Permeable-Phenotype (%),[1]; [5],9%
same,Population Mitochondria Different-Phenotype (%),[1]; [5],25%
same,Population Mitotic Cells (%),[1]; [5],57%
same,Population Normal (%),[1]; [5],96%
same,Population Pyknosed Nuclei (%),[1]; [5],3%
same,Population Tubulin-Different-Phenotype (%),[1]; [5],29%
same,Total Cell Count,[1]; [5],205
same,Population Apoptotic (%),[1]; [6],25%
same,Population Fragmented Nuclei (%),[1]; [6],7%
same,Population Healthy Nuclei (%),[1]; [6],88%
same,Population Hoechst High Intensity Objects (%),[1]; [6],15%
same,Population Membrane Permeable-Phenotype (%),[1]; [6],18%
same,Population Mitochondria Different-Phenotype (%),[1]; [6],34%
same,Population Mitotic Cells (%),[1]; [6],75%
same,Population Normal (%),[1]; [6],84%
same,Population Pyknosed Nuclei (%),[1]; [6],4%
same,Population Tubulin-Different-Phenotype (%),[1]; [6],34%
same,Total Cell Count,[1]; [6],114
same,Population Apoptotic (%),[1]; [7],40%
same,Population Fragmented Nuclei (%),[1]; [7],2%
same,Population Healthy Nuclei (%),[1]; [7],90%
same,Population Hoechst High Intensity Objects (%),[1]; [7],2%
same,Population Membrane Permeable-Phenotype (%),[1]; [7],7%
same,Population Mitochondria Different-Phenotype (%),[1]; [7],16%
same,Population Mitotic Cells (%),[1]; [7],60%
same,Population Normal (%),[1]; [7],97%
same,Population Tubulin-Different-Phenotype (%),[1]; [7],19%
same,Total Cell Count,[1]; [7],223
same,Population Apoptotic (%),[1]; [8],25%
same,Population Fragmented Nuclei (%),[1]; [8],4%
same,Population Healthy Nuclei (%),[1]; [8],88%
same,Population Hoechst High Intensity Objects (%),[1]; [8],3%
same,Population Membrane Permeable-Phenotype (%),[1]; [8],9%
same,Population Mitochondria Different-Phenotype (%),[1]; [8],24%
same,Population Mitotic Cells (%),[1]; [8],75%
same,Population Normal (%),[1]; [8],96%
same,Population Pyknosed Nuclei (%),[1]; [8],6%
same,Population Tubulin-Different-Phenotype (%),[1]; [8],22%
same,Total Cell Count,[1]; [8],181
same,Population Apoptotic (%),[1]; [9],45%
same,Population Fragmented Nuclei (%),[1]; [9],5%
same,Population Healthy Nuclei (%),[1]; [9],90%
same,Population Hoechst High Intensity Objects (%),[1]; [9],1%
same,Population Membrane Permeable-Phenotype (%),[1]; [9],5%
same,Population Mitochondria Different-Phenotype (%),[1]; [9],14%
same,Population Mitotic Cells (%),[1]; [9],54%
same,Population Normal (%),[1]; [9],98%
same,Population Pyknosed Nuclei (%),[1]; [9],3%
same,Total Cell Count,[1]; [9],282
same,Population Apoptotic (%),[1]; [10],0%
same,Population Fragmented Nuclei (%),[1]; [10],4%
same,Population Healthy Nuclei (%),[1]; [10],91%
same,Population Hoechst High Intensity Objects (%),[1]; [10],9%
same,Population Membrane Permeable-Phenotype (%),[1]; [10],11%
same,Population Mitochondria Different-Phenotype (%),[1]; [10],33%
same,Population Mitotic Cells (%),[1]; [10],100%
same,Population Normal (%),[1]; [10],90%
same,Population Pyknosed Nuclei (%),[1]; [10],4%
same,Population Tubulin-Different-Phenotype (%),[1]; [10],33%
same,Total Cell Count,[1]; [10],137
same,Growth Rate,"[2]; 0 h, replicate number 2, timepoint 0 hours",1
same,Growth Rate,"[2]; 6 h, replicate number 1, timepoint 6 hours",0
same,Growth Rate,"[2]; 12 h, replicate number 1, timepoint 12 hours",0
same,Growth Rate,"[2]; 12 h, replicate number 2, timepoint 12 hours",1
same,Growth Rate,"[2]; 18 h, replicate number 1, timepoint 18 hours",0
same,Growth Rate,"[2]; 24 h, replicate number 1, timepoint 24 hours",1
same,Growth Rate,"[2]; 24 h, replicate number 2, timepoint 24 hours",0
